Hits are enriched below; roughly 3.5% of the tested compounds scored in any of these assays.
RGS4 block: human RGS4 inhibition; AID 463165; HEK293 M3R/RGS4 inducible, Fluo-4 calcium flux; hits give high values; triggered by carbachol at its EC20; B-score at 10 µM; 0.45% of 310,000 active; P49798;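 active means B-score, a plate-corrected calcium signal, over three deviations above library mean, with baseline fluorescence within five deviations of library mean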;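 further: RGS4 expression induced by doxycycline in cells with stable M3 receptor; B-score is computed from the integrated fluorescence ratio over baseline after carbachol; higher B-score means a larger calcium signal and so more RGS4 inhibition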
Target sequence (P49798 whole entry, looked up): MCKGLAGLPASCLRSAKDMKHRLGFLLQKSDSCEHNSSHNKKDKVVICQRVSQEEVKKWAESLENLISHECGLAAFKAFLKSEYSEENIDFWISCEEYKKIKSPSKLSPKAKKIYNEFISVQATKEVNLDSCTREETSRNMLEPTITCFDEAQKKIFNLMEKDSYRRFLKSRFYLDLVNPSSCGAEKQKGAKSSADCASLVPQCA
MrgX1 PAM: allosterically activates human MrgX1 receptor signaling | 0.63% of 310,000 active | Q96LB2 | MrgX1-HEK293, Fluo-4 calcium flux, FDSS; hits give high values | B-score at 10 µM;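 active means plate-corrected calcium response at least 3 library SD above typical, normal starting fluorescence, not activating the receptor alone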;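 further: compound read alongside a low EC10 to EC30 dose of BAM8-22 agonist; peak minus trough fluorescence over baseline measured at the second addition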
Target sequence (Q96LB2 whole entry, looked up): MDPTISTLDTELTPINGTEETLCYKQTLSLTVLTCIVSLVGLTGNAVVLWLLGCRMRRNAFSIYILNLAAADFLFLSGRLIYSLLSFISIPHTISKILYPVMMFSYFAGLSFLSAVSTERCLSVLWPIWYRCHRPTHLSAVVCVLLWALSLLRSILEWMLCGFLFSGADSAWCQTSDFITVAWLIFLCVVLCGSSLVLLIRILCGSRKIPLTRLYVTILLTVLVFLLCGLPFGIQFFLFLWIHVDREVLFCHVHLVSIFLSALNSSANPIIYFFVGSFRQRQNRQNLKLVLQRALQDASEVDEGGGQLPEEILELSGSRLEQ
MrgX1 antag: human MrgX1 receptor antagonism, primary screen; MRGX1-HEK293 calcium flux, Fluo-4, BAM8-22 antagonism; hits give low values; B-score at 10 µM; 1.3% of 310,000 active; AID 588676;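 active means calcium-response B-score plate-corrected more than 3 library SD below zero, starting fluorescence within 5 deviations, no agonist response on first addition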;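 further: peak minus trough fluorescence over baseline after final BAM8-22 challenge near maximal dose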
RGS4 pot: potentiators or activators of RGS4; HEK293 M3R/inducible RGS4, carbachol calcium flux Fluo4; hits give low values; B-score at 10 µM; 0.92% of 310,000 active; AID 463111;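 active means B-score of the integrated calcium signal more than 4 SD below the library mean, with starting fluorescence not abnormally high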;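 further: negative B-score means reduced calcium response which marks RGS4 activation or potentiation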
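test system = HEK293 cells with stable M3R and inducible RGS4 | schedule = recording 10 s baseline at 1 Hz, 100 s post-agonist | technique = Fluo4-AM (2 µM) calcium-flux fluorescence, kinetic read | measure = Agonist-evoked peak-minus-minimum fluorescence over baseline, integrated ratio, B score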
MrgX1 agonist: agonists of human MrgX1 receptor; Q96LB2; MrgX1-HEK293 cells, Fluo-4 calcium fluorescence, agonist mode; hits give high values; B-score at 10 µM; 0.44% of 310,000 active; AID 588627;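 active means calcium response B-score plate-corrected fluorescence ratio at least 3 library SD, with starting fluorescence B-score inside 5 SD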
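Test system: Stable human MrgX1 HEK293 cell line | Schedule: Overnight plating before 1 h dye loading | Read-out basis: Baseline-normalised fluorescence change ratio, B-scored | Detection: Kinetic calcium dye fluorescence, Fluo-4 NW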
MrgX1 ant reconf: human MrgX1 receptor antagonism, re-confirmation screen; shares compounds with MrgX1 antag; MrgX1-HEK293, BAM8-22 calcium flux, Fluo-4; hits give low values; remaining BAM8-22 calcium response % of control (hits give low values), % at 10 µM; 19% of 2,300 active;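 active means remaining agonist calcium response no higher than 100% minus 3 SD of agonist-only control wells, with starting fluorescence near control levels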;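 further: agonist BAM8-22 given at a near maximal EC90 to ECmax level; peak minus minimum fluorescence divided by baseline after agonist addition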
HEK293 Ca flux: counter-screen for MrgX1 antagonists: effect in parental HEK293 cells | 2% of 4,000 active | AID 624111 | Fluo-4 calcium fluorescence, FDSS | fluorescence ratio F(max-min)/F0 at 10 µM | shares compounds with MrgX1 antag;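 active means duplicate-averaged calcium fluorescence ratio at least three times the standard deviation of buffer wells, a nonspecific response in parental cells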
HEK293 Ca counter: counter-screen for MrgX1 allosteric activators: effect in parental HEK293 cells. fluorescence ratio F(max-min)/F0 at 10 µM. shares compounds with MrgX1 antag. parental HEK293 calcium flux, Fluo-4 fluorescence ratio; hits give high values. 0.4% of 4,000 active. AID 624114;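 active means calcium fluorescence ratio, averaged over duplicates, at least 3 SD of the buffer-well ratio, meaning a nonspecific response in receptor-free cells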;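 further: untransfected parental HEK293 lacking MrgX1 used as counterscreen for MrgX1 allosteric activators; fluorescence change taken during the second addition on a kinetic imager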
HEK293 Ca cntr2: counter-screen for MrgX1 activators: effect in parental HEK293 cells; shares compounds with MrgX1 antag; Fluo-4 calcium fluorescence (FDSS); hits give high values; AID 624115; fluorescence ratio F(max-min)/F0 at 10 µM; 8.7% of 4,000 active;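 active means calcium fluorescence ratio at least three times the spread of buffer wells, meaning a non-specific response in parental cells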
Active calls of the source: *; i = inactive; / = no result shown.

SMILES	RGS4 block	MrgX1 PAM	MrgX1 antag	RGS4 pot	MrgX1 agonist	MrgX1 ant reconf	HEK293 Ca flux	HEK293 Ca counter	HEK293 Ca cntr2
CCOc1ncccc1C(=O)Nc1nnc(C)s1	i	i	-4.77*	i	i	i	i	i	i
CC1CN(C2=NC(=O)/C(=C/c3ccncc3)S2)CC(C)O1 (stereo not given)	i	i	i	i	i	/	/	/	/
COc1ccccc1NC(=O)C(=O)Nc1ccc2c(c1)N(C(=O)C1CC1)CCC2	i	/	/	i	/	/	/	/	/
CSc1ccc(CN(C)C(=O)COc2ccc(C(=O)c3ccccc3)cc2)cc1	i	i	i	i	i	/	/	/	/
O=C(Nc1cccc(-c2ccc(F)cc2)c1)C1CCCN(C(=O)c2cscn2)C1 (stereo not given)	i	i	i	i	i	/	/	/	/
COc1ccc(C(=O)N(C)Cc2ccccn2)cc1OC1CCN(C(C)C)CC1	i	i	-5.2*	i	i	i	i	i	i
CC1=NN(C(N)=S)C(=O)C1N=Nc1ccccc1C(=O)O (stereo not given)	i	i	i	i	i	/	/	/	/
CC(C)=C1C(=O)NN(c2ccc(F)c(Cl)c2)C1=O	i	i	i	i	i	/	/	/	/
O=C(CNC(=O)c1ccccc1F)OCc1csc(-c2ccccc2)n1	i	i	-5.03*	i	i	i	i	i	i
COc1ccc2oc(C(=O)OCC(=O)NCc3ccccc3OC)c(C)c2c1	i	i	-5.1*	i	i	i	i	i	i
Cc1ccc(-c2cc(-c3ccccc3O)nc(N/N=C/c3cccnc3)n2)cc1	i	i	i	i	i	/	/	/	/
Cn1c2ccccc2c2cc(/C=N/NC(=O)c3ccc(O)cc3O)ccc21	i	i	i	i	i	/	/	/	/
CCCn1c(N)nc2ccccc21	i	i	-5.47*	i	i	i	i	i	i
O=C(CNC(=O)c1ccccc1F)OCC(=O)c1ccc(Cl)s1	i	i	i	i	i	/	/	/	/
O=C(Nc1ccc(OCC(F)(F)C(F)F)c(C(F)(F)F)c1)c1ccccc1O	i	i	-5.69*	i	i	i	i	i	i
CN(C(=O)COC(=O)c1cccnc1Nc1cccc(C(F)(F)F)c1)C1CCS(=O)(=O)C1 (stereo not given)	i	i	-5.74*	i	i	i	i	i	i
Cc1cccc(-c2nc(CSCC(=O)N3CCN(c4ccccn4)CC3)c(C)o2)c1	i	i	-8.03*	i	i	58.1%*	i	i	i
Oc1c(Br)cc(Br)cc1C=NCc1ccccc1	i	i	i	i	i	/	/	/	/
CCOC(=O)CC1C(=O)NCCN1Cc1cccc(C(F)(F)F)c1 (stereo not given)	i	i	-4.67*	i	i	i	i	i	i
COc1ccc(CNc2nc3nc(C)c(Cl)c(=O)n3[nH]2)cc1OC	i	i	-5.87*	i	i	i	i	i	i
Nc1ncnc2nc(SCC(=O)N3CCN(c4ccccc4)CC3)[nH]c12	i	i	-4.71*	i	i	i	i	i	i
COc1ccc2[nH]cc(CCNC(=O)Cc3ccc(F)cc3)c2c1	i	i	i	i	i	/	/	/	/
CCc1nc2ccccc2n1CCC(C)C	i	i	-6.32*	i	i	i	i	i	i
COc1ccc(C(=O)CC(=O)c2ccccc2)cc1	i	i	i	i	i	/	/	/	/
Cc1ccc(-n2c(=O)cc(N3CCCCCC3)[nH]c2=O)cc1	i	i	-7.69*	i	i	i	i	i	i
SMILES	RGS4 block	MrgX1 PAM	MrgX1 antag	RGS4 pot	MrgX1 agonist	MrgX1 ant reconf	HEK293 Ca flux	HEK293 Ca counter	HEK293 Ca cntr2
CCOC(=O)Cn1nc(C)c(NC(=O)COc2ccc(OC)cc2)c1C	i	i	i	i	i	/	/	/	/
CN1CCN(c2ccc(CNS(=O)(=O)Cc3cccc(C(F)(F)F)c3)cc2)CC1	i	i	i	i	i	/	/	/	/
CCOCCn1c(CCCO)nc2ccccc21	i	i	-11*	i	i	i	i	i	i
CCOC(=O)c1c(C)[nH]c(C)c1C(=O)CSc1nc2ccccc2c(=O)n1-c1ccc(F)cc1	i	i	-5.26*	i	i	82.5%*	i	i	i
CCN(CC)S(=O)(=O)c1ccc(NC(=O)Nc2cccc(C(F)(F)F)c2)cc1	i	i	-5.82*	i	i	64.4%*	i	i	i
CCc1ccc(C(=O)C(C)OC(=O)c2cccc(S(=O)(=O)N3CCOCC3)c2)cc1 (stereo not given)	i	i	i	i	i	/	/	/	/
CCCn1c(=O)c(C(=O)NCCc2ccccc2)c(O)c2ccccc21	i	i	i	i	i	/	/	/	/
COc1cc(/C=C2\C(=O)ON=C2c2ccccc2)cc(OC)c1OC	i	i	i	i	i	/	/	/	/
Cn1c(CCC(=O)OCC(=O)NCC(F)(F)F)nc(=O)c2ccccc21	i	i	-5.59*	i	i	i	i	i	i
O=C(Nc1cccc(Br)c1)c1ccc(Cl)c(S(=O)(=O)N2CCOCC2)c1	i	i	-4.69*	i	i	79.6%*	i	i	i
CC(C)(C)NC(=S)Nc1cccc(C(F)(F)F)c1	i	i	-5.22*	i	i	i	i	i	i
CCNc1c(C(=O)O)ccc2c1C(=O)c1ccccc1C2=O	i	i	i	i	i	/	/	/	/
CN(C)Cc1c(C(=O)N/N=C/c2cccs2)nnn1-c1nonc1N	i	i	i	i	i	/	/	/	/
COc1cc(C(=O)NCCOc2ccccc2)c(Br)c(OC)c1OC	i	i	i	i	i	/	/	/	/

Compound activity as filed in PubChem.
